# Bioassay records as filed in PubChem.
# Shown are actives, neighbours in structure and some others; about 1.5% of the full set was active somewhere.
# Mot1-301 SUMO: inhibitors of SUMOylation pathway: yeast Mot1-301 growth rescue. S. cerevisiae Mot1-301 growth rescue, ATP luminescence, 38.5C; percent above DMSO median, 100 means doubled. growth rescue, % at 18.8 µM. 320,000 tested, 1% active. AID 2716;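 active = every valid replicate shows activation above 250% relative to neutral control wells; inactive = the rest, any valid replicate at or below 250%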
# Cneo AK release: Cryptococcus neoformans lysis via adenylate kinase release; C. neoformans lysis, adenylate kinase release luminescence, 4 h; normalised: neutral wells 0, clomiphene wells 100; 360,000 tested, 0.2% active; lysis activity, % at 15 µM;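 active = mean lysis activity across replicates of at least 80%, whatever share of replicates individually reach that level; inactive = mean lysis activity below 80%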
#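 Assay system: Cryptococcus neoformans yeast cells / Dosing: single-point compound dose / Timing: 4 h at 37 °C static, read 1 h later / Measured by: luminescence of released adenylate kinase using an AK detection reagent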
# C2C12 statin: protects C2C12 myotubes from simvastatin toxicity | 330,000 tested, 0.78% active | AID 602340 | ATP luminescence, 48 h; scaled: DMSO 0, geranylgeraniol control 100 | rescue of ATP level, % at 7.49 µM;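 active = mean ATP rescue above about 67%, or every replicate alone reaching that limit, limit read from the data, passing the limit was not always enough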;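 also: myotubes were challenged with 10 µM simvastatin during compound exposure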
# Numbers stand for hits; i = inactive; nt = no result shown.
SMILES,Mot1-301 SUMO,Cneo AK release,C2C12 statin
CC(=O)N1[C@@H]2c3ccc(-c4ccc(F)cc4)c(=O)n3C[C@@H]2[C@@H](CO)[C@@H]1C(=O)N(C)C,nt,i,i
O=C1c2ccccc2C(=O)N1CCc1nc2ccccc2c(=O)n1CCCn1ccnc1,i,i,95
O=C(C[C@@H]1CC[C@@H](NC(=O)Cc2cccnc2)[C@@H](CO)O1)Nc1ccc(-c2ccccc2)cc1,nt,i,i
COC(=O)Cn1c(=NC(=O)c2ccc(S(=O)(=O)N3CCOCC3)cc2)sc2cc(S(N)(=O)=O)ccc21,i,i,i
COc1ccc(S(=O)(=O)Nc2ccc3c(c2)C(=O)N([C@@H](C)CO)C[C@@H](C)[C@H](CN(C)C(=O)Nc2c(C)noc2C)OCCCC[C@H](C)O3)cc1,nt,i,89
COc1ccc(CN(C)C2CCN(C)CC2)cc1OC,i,i,i
Cc1ccc(S(=O)(=O)N(C)C[C@H]2Oc3cc(C#Cc4ccncc4)ccc3S(=O)(=O)N([C@@H](C)CO)C[C@H]2C)cc1,nt,i,i
O=C(CN1CCN(Cc2ccc(F)cc2)CC1)NCCc1ccccc1,i,i,i
CC(C)NC(=O)N(C)C[C@H]1OCCCC[C@@H](C)Oc2ccc(NC(=O)c3ccccc3)cc2C(=O)N([C@H](C)CO)C[C@H]1C,nt,i,nt
CC(C)NC(=O)Nc1ccc2c(c1)C(=O)N([C@H](C)CO)C[C@@H](C)[C@@H](CN(C)C(=O)NC(C)C)OCCCC[C@@H](C)O2,nt,i,nt
CCC(=O)N1C[C@@H](C)[C@@H](OC)CN(C)C(=O)c2ccc(NC(=O)c3cnccn3)cc2OC[C@@H]1C,nt,i,i
CO[C@@H]1CN(C)C(=O)c2ccc(NS(=O)(=O)C3CCCCC3)cc2OC[C@H](C)NC[C@H]1C,nt,i,i
C[C@@H]1CCCCO[C@H](CN(C)S(=O)(=O)c2ccc(F)cc2)[C@H](C)CN([C@@H](C)CO)C(=O)c2cc(NC(=O)Cc3ccccc3)ccc2O1,nt,i,152
COc1ccc(CCNC2CCN(C)CC2)cc1OC,i,i,111.6
C=CCNC(=O)c1c(CSc2ccc(Cl)cc2)noc1C(=O)NCCC,i,i,i
O=C(C[C@@H]1C=C[C@H](NC(=O)c2ccccc2)[C@@H](CO)O1)NCCc1ccncc1,nt,i,i
CCOc1ccc(S(=O)(=O)Nc2ccc3c(c2)n(C)c(=O)n3C)cc1,i,i,i
Cc1ccccc1NC(=S)NC(=O)CCc1ccccc1,i,103,i
COc1cc(C2C(C#N)=C(C)NC3=C2C(=O)CC(C)(C)C3)ccc1OCCO (configuration not stated),i,i,nt
CO[C@H]1CN(C)C(=O)c2cc(NC(=O)C3CC3)ccc2OC[C@@H](C)N(C(=O)c2ccccc2F)C[C@H]1C,nt,i,i
O=C(CC(=O)NCc1cccnc1)NCc1cccnc1,i,i,111
C[C@H]1CN([C@@H](C)CO)C(=O)CCCn2cc(nn2)CO[C@H]1CN(C)S(=O)(=O)c1ccc(-c2ccccc2)cc1,nt,i,i
O=C(NCC(=O)N(c1ccc2c(c1)OCO2)C(C(=O)NC1CCCC1)c1ccncc1)c1ccco1 (configuration not stated),i,i,66
C[C@@H]1CN([C@H](C)CO)C(=O)Cc2cc(NS(=O)(=O)c3cn(C)cn3)ccc2O[C@@H]1CN(C)Cc1ccc(-c2ccccc2)cc1,nt,nt,82.0
COc1ccc(C2CC(c3cccs3)=NN2C(=O)CCl)cc1OC (configuration not stated),i,i,i
SMILES,Mot1-301 SUMO,Cneo AK release,C2C12 statin
COc1ccc(/C=C(\NC(=O)c2ccccc2)C(=O)NCc2cccnc2)cc1,270,i,i
Cc1ccccc1S(=O)(=O)N1C[C@H](O)COC[C@H]2O[C@H](CC(=O)O)CC[C@@H]21,nt,i,i
CCOc1cc(C(=S)N2CCOCC2)ccc1OC(=O)c1ccccc1,i,i,i
CCNC(=O)C[C@@H]1CC[C@H]2[C@H](COc3ccc(NC(=O)Nc4ccccc4OC)cc3C(=O)N2C)O1,nt,i,i
COc1ccc(-c2nc(Cn3c(SCc4ccc(C)cc4)nc4ccncc43)c(C)o2)cc1OC,460.1,i,i
O=C(NC[C@H]1N[C@H](CO)[C@@H]1c1ccc(C2=CCCCC2)cc1)c1ccccc1,nt,i,i
Cc1ccc(SCC(=O)OCC(=O)NC2CCCCCCC2)cc1,i,i,i
COc1ccc(NC(=O)N(C)C[C@@H]2OCCCC[C@H](C)Oc3ccc(NC(=O)Nc4ccc(C(F)(F)F)cc4)cc3C(=O)N([C@@H](C)CO)C[C@H]2C)cc1,nt,i,i
O=C(C[C@@H]1C=C[C@@H](NC(=O)Nc2cc(F)ccc2F)[C@H](CO)O1)NCc1ccncn1,nt,i,i
O=C(Nc1ccc(F)cc1)N[C@H]1CC[C@H](CCNS(=O)(=O)c2ccccc2F)O[C@@H]1CO,nt,i,i
CNC[C@@H]1OCCCC[C@H](C)Oc2ccc(NC(=O)c3ccccc3)cc2C(=O)N([C@@H](C)CO)C[C@@H]1C,nt,82,i
CCOC(=O)C1C(c2cccc(F)c2)NC(=S)NC1(O)C(F)(F)F (configuration not stated),i,i,98.2
CCCn1c(-c2cccnc2Cl)nc2cc(Cl)c(Cl)cc21,i,i,72
CCCC(=O)Nc1ccc2c(c1)C(=O)N(C)C[C@H](OC)[C@H](C)CN(CC1CCCC1)[C@@H](C)CO2,nt,i,i
CCC(=O)Nc1ccc2c(c1)C(=O)N(C)C[C@H](OC)[C@H](C)CN(CCc1ccccc1)[C@@H](C)CO2,nt,i,i
Cc1ccc(C(=O)n2nc(-c3ccco3)nc2N)cc1,i,i,81.3
COc1ccc(-c2cc(C(=O)N3CC4(C)CC3CC(C)(C)C4)no2)cc1OC (configuration not stated),879,i,nt
COCCNC(=O)C[C@@H]1CC[C@@H](NC(=O)NC2CCCC2)[C@@H](CO)O1,nt,i,i
O=C(c1ccc(F)cc1)N1CCCCN2[C@H](CO)[C@H](c3ccc(C#CC4(O)CCCC4)cc3)[C@@H]2C1,nt,i,nt
CN(C)CCNC(=O)c1ccc2c(c1)NC(=O)c1ccccc1S2,335.7,i,i
CO[C@@H]1CN(C)C(=O)c2ccc(NC(C)=O)cc2OC[C@H](C)N(S(=O)(=O)c2cn(C)cn2)C[C@H]1C,nt,i,i
CN1C(=O)c2cc(NC(=O)c3ccc(F)cc3)ccc2OC[C@H]2O[C@@H](CC(=O)N3CCOCC3)CC[C@@H]21,nt,i,i
COc1cc(C2C(C#N)=C(C)NC3=C2C(=O)CC(C)(C)C3)cc(OC)c1O (configuration not stated),348.1,i,i
CCOc1ccc(NC(=S)Nc2ccc3nsnc3c2)cc1,i,nt,nt
CCN(C(=O)COC(=O)/C=C/c1ccc(C)o1)c1c(N)n(Cc2ccccc2)c(=O)[nH]c1=O,nt,i,i
SMILES,Mot1-301 SUMO,Cneo AK release,C2C12 statin
CC(NC(=O)COc1ccc(Br)cc1)C(=O)O (configuration not stated),i,i,i
COc1ccccc1OCCCOc1ccc(C)cc1Br,i,nt,nt
O=C(N/C(=C/c1cccs1)C(=O)N1CCCCCC1)c1ccccc1,i,i,i
C[C@H](CO)N1C[C@H](C)[C@H](CN(C)CC2CCCCC2)Oc2c(NC(=O)Nc3ccc4c(c3)OCO4)cccc2C1=O,nt,i,i
C[C@@H]1CN([C@@H](C)CO)C(=O)Cc2cc(NC(=O)NC3CCCCC3)ccc2O[C@H]1CN(C)CC1CC1,nt,i,i
N#C/C(=N\Nc1ccc(F)cc1)C(=N)N1CCCCC1,i,i,i
c1cncc(Oc2cccc(Oc3cccnc3)c2)c1,i,i,107.7
O=C(Oc1ccc(C(=S)N2CCOCC2)cc1Br)c1ccccc1F,i,i,149
O=C([C@@H]1[C@@H](CO)[C@@H]2Cn3c(ccc(-c4ccccc4F)c3=O)[C@H]1N2C(=O)C1CC1)N1CCOCC1,nt,i,i
CC(C)NC(=O)N(C)C[C@H]1OCCCC[C@H](C)Oc2ccc(NC(=O)c3ccccc3)cc2C(=O)N([C@@H](C)CO)C[C@@H]1C,nt,95,nt
